Reference: ChEMBL document CHEMBL4316636, “Tetrandraxanthones A-I, Prenylated and Geranylated Xanthones from the Stem Bark of Garcinia tetrandra” (J Nat Prod, 2019)

How the values were obtained:
Type in all cases: functional, cell-based
[1] = tested on: KB; test: Cytotoxicity in human KB cells incubated for 72 hrs by MTT assay
Summary of the method: (§1)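 MTT colorimetric read-out after 72 h incubation of tumour cells: Hep G2 hepatocellular carcinoma, HeLa S3 cervix adenocarcinoma, MCF-7 breast adenocarcinoma, HT-29 colon adenocarcinoma, and KB epidermoid carcinoma. IC50 is given as the mean ± SD of three experiments, with doxorubicin as the positive control. HeLa S3 and KB were screened first.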

[2] = tested on: HeLa S3; test: Cytotoxicity in human HeLaS3 cells incubated for 72 hrs by MTT assay; details: HeLa S3, 72 h; summary of the method: as §1
[3] = tested on: HepG2; test: Cytotoxicity in human HepG2 cells incubated for 72 hrs by MTT assay; details: HepG2, 72 h; summary of the method: as §1
[4] = tested on: HT-29; test: Cytotoxicity in human HT-29 cells incubated for 72 hrs by MTT assay; details: HT-29, 72 h; summary of the method: as §1
[5] = tested on: MCF7; test: Cytotoxicity in human MCF7 cells incubated for 72 hrs by MTT assay; details: MCF7, 72 h; summary of the method: as §1

Row | SMILES | IC50 [1] [µM] | IC50 [2] [µM] | IC50 [3] [µM] | IC50 [4] [µM] | IC50 [5] [µM]
1 | COc1cccc2c1C(=O)c1c(O)c3c(c(O)c1C2=O)C[C@@](O)(C(=O)CO)C[C@@H]3O[C@H]1C[C@H](N)[C@H](O)[C@H](C)O1 [DOXORUBICIN] | 0.01 | 0.12 | 1.43 | 0.34 | 0.49
2 | COc1c(O)ccc2c(=O)c3c(O)c4c(cc3oc12)OC(C)(C)C=C4 | > 10 | > 10 | > 10 | > 10 | > 10
3 | O=c1c2ccc(O)c(O)c2oc2cc(O)cc(O)c12 | > 10 | > 10 | > 10 | > 10 | > 10
4 | COc1c(O)cc2oc3cc4c(c(O)c3c(=O)c2c1CC=C(C)C)C=CC(C)(C)O4 [MANGOSTANIN] | 1.7 | 1.9 | 3.4 | 1.6 | 1.9
5 | O=c1c2cc(O)ccc2oc2cccc(O)c12 | > 10 | > 10 | > 10 | > 10 | > 10
6 | C=CC(C)(C)c1c(OC)c(CC=C(C)C)c(O)c2c(=O)c3ccc(O)c(O)c3oc12 [NIGROLINEAXANTHONE E] | > 10 | > 10 | > 10 | > 10 | > 10
7 | COc1c(O)cc2oc3cc(O)c(CC=C(C)C)c(O)c3c(=O)c2c1CCC(C)(C)O [GARCINONE D] | > 10 | > 10 | > 10 | > 10 | > 10
8 | COc1c(O)c(OC)c2oc3cc4c(c(O)c3c(=O)c2c1OC)C=CC(C)(C)O4 | > 10 | > 10 | > 10 | > 10 | > 10
9 | C=C1CCCC(C)(C)C1Cc1c(OC)c(O)cc2oc3cc(O)cc(O)c3c(=O)c12 (stereo not given) | > 10 | > 10 | > 10 | > 10 | > 10
10 | O=c1c2cc(O)c(O)cc2oc2cc(O)cc(O)c12 | > 10 | > 10 | > 10 | > 10 | > 10
11 | COc1c(O)cc2oc3c(CC=C(C)C)c(O)cc(O)c3c(=O)c2c1C/C=C(\C)CCC=C(C)C | 7.1 | 9 | > 10 | > 10 | 7
12 | COc1c(O)cc2oc3c(C/C=C(\C)CCC=C(C)C)c(O)c(CC=C(C)C)c(O)c3c(=O)c2c1CC=C(C)C | > 10 | > 10 | > 10 | > 10 | > 10
13 | COc1c(O)cc2oc3cc(O)cc(O)c3c(=O)c2c1CC1=C(C)CCCC1(C)C | > 10 | > 10 | > 10 | > 10 | > 10
14 | COc1c(O)cc2oc3c(C/C=C(\C)CCC=C(C)C)c(O)cc(O)c3c(=O)c2c1CC=C(C)C | 4.9 | 5.8 | > 10 | > 10 | 4.3
15 | O=c1c2cc(O)ccc2oc2cc(O)cc(O)c12 | > 10 | > 10 | > 10 | > 10 | > 10
16 | COc1c(O)cc2oc3cc4c(c(O)c3c(=O)c2c1CCC(C)(C)O)CCC(C)(C)O4 | > 10 | > 10 | > 10 | > 10 | > 10

Row | SMILES | IC50 [1] [µM] | IC50 [2] [µM] | IC50 [3] [µM] | IC50 [4] [µM] | IC50 [5] [µM]
17 | COc1c(O)cc2oc3c4c(cc(O)c3c(=O)c2c1C/C=C(\C)CCC=C(C)C)OC(C)(C)C=C4 | > 10 | > 10 | > 10 | > 10 | > 10
18 | COc1c(O)cc2oc3c4c(cc(O)c3c(=O)c2c1CC=C(C)C)OC(C)(CCC=C(C)C)C=C4 (stereo not given) | > 10 | > 10 | > 10 | > 10 | > 10
19 | COc1c(O)cc2oc3cc(O)cc(O)c3c(=O)c2c1C/C=C(\C)CCCC(C)(C)O [BUTYRAXANTHONE D] | > 10 | > 10 | > 10 | > 10 | > 10
20 | COc1c(O)cc2oc3cc(O)cc(O)c3c(=O)c2c1C/C=C(\C)CCC=C(C)C [RUBRAXANTHONE] | > 10 | > 10 | > 10 | > 10 | > 10
21 | COc1c(O)cc2oc3c(C/C=C(\C)CCC=C(C)C)c(O)cc(O)c3c(=O)c2c1CCC(C)(C)O | > 10 | > 10 | > 10 | > 10 | > 10
22 | COc1c(O)cc2oc3cc(O)c(CC=C(C)C)c(O)c3c(=O)c2c1CC=C(C)C [MANGOSTIN] | > 10 | > 10 | > 10 | > 10 | > 10
23 | COc1c(O)cc2oc3cc(O)cc(O)c3c(=O)c2c1CCC(C)(O)CCC=C(C)C (stereo not given) | > 10 | > 10 | > 10 | > 10 | > 10
24 | COc1c(O)cc2oc3c(CC=C(C)C)c(O)cc(O)c3c(=O)c2c1CCC(C)(O)CCC=C(C)C (stereo not given) | 7.1 | > 10 | > 10 | > 10 | 8.8
25 | COc1c(O)cc2oc3cc(O)cc(O)c3c(=O)c2c1CC=C(C)C | > 10 | > 10 | > 10 | > 10 | > 10
26 | C=CC(C)(C)c1c2c(c(O)c3c(=O)c4ccc(O)c(O)c4oc13)C=CC(C)(C)O2 [MACLURAXANTHONE] | 7.4 | 6.7 | > 10 | > 10 | > 10
27 | COc1c(O)cc2oc3c(CC=C(C)C)c(O)cc(O)c3c(=O)c2c1CC=C(C)C | > 10 | > 10 | > 10 | > 10 | > 10
28 | CC1(C)CCc2c(cc3oc4ccc(O)cc4c(=O)c3c2O)O1 | > 10 | > 10 | > 10 | > 10 | > 10
29 | COc1c(O)cc2oc3cc4c(c(O)c3c(=O)c2c1CC=C(C)C)CCC(C)(C)O4 | > 10 | > 10 | > 10 | > 10 | > 10
30 | COc1c(O)cc2oc3cc(O)cc(O)c3c(=O)c2c1CCC1(C)CCCC(C)(C)O1 (stereo not given) | > 10 | > 10 | > 10 | > 10 | > 10
31 | COc1c(OC)c(OC)c2c(=O)c3c(O)c4c(cc3oc2c1OC)OC(C)(C)C=C4 | > 10 | > 10 | > 10 | > 10 | > 10
